For assay [1], the system named is HT-29. Description: Growth inhibition of human HT-29 cells at 2.5 uM after 3 days by trypan blue dye exclusion assay. Type of assay: functional. As to conditions: HT-29, 72 h, read-out: GI. Put shortly: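 HT29 cells treated 48 h after seeding, dosed daily with daily medium change over three days; drug diluted in DMSO, controls 0.1% (v/v) DMSO. Cells trypsinized, mixed 1:1 with 0.04% trypan blue, live cells counted by hematimeter. Reported as mitotic index (treated/DMSO count); triplicates from two independent experiments.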

For assay [2], the system named is HT-29. Description: Induction of HO1 expression in human HT-29 cells at 2.5 uM after 6 hrs by Western blotting method. The assay is classed as functional. Put shortly: (§1)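 HT29 whole-cell lysates in Hepes/KOH pH 7.5 with EDTA, KCl, NP40, DTT, protease inhibitors; 50 µg protein on 10–15% SDS-PAGE, nitrocellulose, overnight 4°C primary antibody (GCL 1:500, HO-1 1:1000), HRP secondary, chemiluminescence. Bands normalized to GAPDH (1:10 000), DMSO ratio set at 1.00; representative of three independent experiments.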
For orientation: Immunoblotting shows a protein as a band on a membrane.

Assay [3] relates to HT-29. Description: Induction of GCL expression in human HT-29 cells at 2.5 uM after 6 hrs by Western blotting method. Type of assay: functional. A digest of the protocol:
as §1

In assay [4] the test system is HT-29. Description: Induction of GCL expression in human HT-29 cells at 2.5 uM after 24 hrs by Western blotting method. The assay is classed as functional. Put shortly: as §1
Assay [5] has as its system HT-29. Description: Induction of HO1 expression in human HT-29 cells at 2.5 uM after 4 hrs by Western blotting method. Type of assay: functional. A digest of the protocol: as §1
For assay [6], the system named is HT-29. Description: Induction of NQO1 expression in human HT-29 cells at 2.5 uM after 2 hrs by Western blotting method. Type of assay: functional. Put shortly:
(§2)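 Whole-cell lysates from treated HT29 cells in pH 7.5 Hepes/KOH buffer with EDTA, KCl, Igepal, DTT and protease inhibitors. 50 µg protein run on 10-15% SDS-PAGE and transferred to nitrocellulose. Probed overnight at 4°C with anti-HO-1 (1:1 000), anti-NQO1 (1:1 000) or anti-GCL (1:500), then HRP secondary for 45 min and chemiluminescence. Bands normalized to GAPDH (1:10 000), with the DMSO ratio set to 1.00. Representative of three experiments.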

Assay [7] deals with HT-29. Description: Induction of Nrf2 expression in human HT-29 cells nuclei homogenates over 1 to 6 hrs by Western blotting method. Type of assay: functional, cell-based. Put shortly: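 HT29 cells treated and fractionated, and nuclear homogenates immunoblotted with anti-Nrf2 (1:500) after SDS-PAGE and nitrocellulose transfer. Primary antibody overnight at 4°C, HRP secondary and chemiluminescence. Blots stripped and reprobed for GAPDH (1:10 000) for normalization, with the DMSO ratio set to 1.00. Representative of three independent experiments.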

Assay [8] deals with HT-29. Description: Induction of cell cycle arrest in human HT-29 cells assessed as accumulation at subG1 phase by propidium iodide staining based flow cytometry (reference value: 2.3 +/- 0.1%). Type of assay: functional. In general terms: In flow cytometry, cells or beads pass a laser one at a time.
The test system of assay [9] is HT-29. As to the kind of experiment: Induction of GCL expression in human HT-29 cells at 2.5 uM after 2 hrs by Western blotting method. Type of assay: functional. A digest of the protocol:
as §1

Assay [10] relates to HT-29. As to the kind of experiment: Reduction in cell growth of human HT-29 cells at 2.5 uM after 3 days by trypan blue dye exclusion assay. Type of assay: functional, cell-based. A digest of the protocol: (§3)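 HT29 cells treated daily from 48 h after seeding, over three days with daily medium changes, in 0.1% (v/v) DMSO vehicle. Cells trypsinised, mixed 1:1 with 0.04% trypan blue, and living cells counted by haemocytometer under microscope. Mitotic index is treated count relative to DMSO control. Triplicate determinations, two independent experiments, mean ± S.E.M.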

In assay [11] the test system is HT-29. Description: Induction of cell cycle arrest in human HT-29 cells assessed as accumulation at G0/G1 phase by propidium iodide staining based flow cytometry (reference value: 67.7 +/- 0.5%). The assay is classed as functional.
Assay [12] has as its system HT-29. As to the kind of experiment: Induction of NQO1 expression in human HT-29 cells at 2.5 uM after 6 hrs by Western blotting method. The assay is classed as functional. Put shortly: as §2
Assay [13] deals with HT-29. Description: Induction of cell cycle arrest in human HT-29 cells assessed as accumulation at G2/M phase by propidium iodide staining based flow cytometry (reference value: 11.3 +/- 1%). Type of assay: functional.
Assay [14] has as its system HT-29. As to the kind of experiment: Induction of NQO1 expression in human HT-29 cells at 2.5 uM after 4 hrs by Western blotting method. Type of assay: functional. Put shortly: as §2
In assay [15] the test system is HT-29. Description: Induction of NQO1 expression in human HT-29 cells at 2.5 uM after 24 hrs by Western blotting method. Type of assay: functional. Put shortly: as §2
The test system of assay [16] is HT-29. As to the kind of experiment: Induction of HO1 expression in human HT-29 cells at 2.5 uM after 2 hrs by Western blotting method. The assay is classed as functional. Put shortly:
as §1

For assay [17], the system named is HT-29. As to the kind of experiment: Reduction in cell viability of human HT-29 cells assessed as reduction in living cell level at 2.5 uM after 24 to 48 hrs by DCF-DA and propidium iodide staining based flow cytometry. The assay is classed as functional. Put shortly: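 HT29 cells treated two days after seeding, then loaded together with 50 µM DCF-DA and 25 µg/mL propidium iodide for 15 min at 37°C. Cells trypsinised, washed and resuspended in PBS; 30 000 cells per sample read by flow cytometry (FL-1, FL-3). Viable cells (PI-negative, DCF-positive) given as % of total events. Triplicates, two independent experiments.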

The subject of assay [18] is HT-29. As to the kind of experiment: Induction of HO1 expression in human HT-29 cells at 2.5 uM after 24 hrs by Western blotting method. The assay is classed as functional. A digest of the protocol: as §1
Assay [19] has as its system HT-29. Description: Induction of GCL expression in human HT-29 cells at 2.5 uM after 4 hrs by Western blotting method. Type of assay: functional. A digest of the protocol:
as §1

For assay [20], the system named is HT-29. As to the kind of experiment: Inhibition of cell growth in human HT-29 cells assessed as mitotic index ratio in absence of 1 mM ascorbic acid (reference value: 1). The assay is classed as functional. A digest of the protocol:
as §3

For assay [21], the system named is HT-29. As to the kind of experiment: Induction of ROS generation in human HT-29 cells at cytotoxic IC50 level after 1 hr by DCF-DA staining based fluorescence assay. The assay is classed as functional, cell-based. Put shortly:
(§4)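 HT29 cells treated two days after seeding, then loaded with 50 µM DCF-DA for 15 min at 37°C. Cells trypsinized, washed and resuspended in PBS, and 30 000 cells/sample read by flow cytometry (FL-1). Expressed as % of DMSO-treated cells; […] for 1 h served as positive control. Triplicates from three independent experiments.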

The test system of assay [22] is HT-29. As to the kind of experiment: Induction of cell cycle arrest in human HT-29 cells assessed as accumulation at G0/G1 phase by propidium iodide staining based flow cytometry (reference value: 46.1 +/- 0.4%). The assay is classed as functional.
In assay [23] the test system is HT-29. As to the kind of experiment: Induction of ROS generation in human HT-29 cells at cytotoxic IC50 level after 6 hrs by DCF-DA staining based fluorescence assay. Type of assay: functional, cell-based. A digest of the protocol:
as §4

Assay [24] relates to HT-29. Description: Inhibition of cell growth in human HT-29 cells assessed as mitotic index ratio in presence of 1 mM ascorbic acid (reference value: 1.12 +/- 0.03). Type of assay: functional.
The subject of assay [25] is HT-29. As to the kind of experiment: Induction of cell cycle arrest in human HT-29 cells assessed as accumulation at subG1 phase by propidium iodide staining based flow cytometry (reference value: 6.9 +/- 0.5%). The assay is classed as functional.
In assay [26] the test system is HT-29. As to the kind of experiment: Induction of NQO1 expression in human HT-29 cells at 3.8 uM after 6 hrs by Western blotting method. Type of assay: functional. Put shortly: as §2
In assay [27] the test system is HT-29. As to the kind of experiment: Induction of NQO1 expression in human HT-29 cells at 10 uM after 2 hrs by Western blotting method. Type of assay: functional. A digest of the protocol:
as §2

For assay [28], the system named is HT-29. As to the kind of experiment: Induction of HO1 expression in human HT-29 cells at 10 uM after 2 hrs by Western blotting method. The assay is classed as functional. Put shortly: as §1
The subject of assay [29] is HT-29. Description: Induction of NQO1 expression in human HT-29 cells at 10 uM after 6 hrs by Western blotting method. Type of assay: functional. Put shortly: as §2

Active and inactive are the calls of the source. The calls are words filed in the database; no cut-off is given here.

For `COc1ccc(/C=C2\S/C(=N\c3nc(-c4ccc(Cl)cc4)cs3)NC2=O)cc1`, the inhibition of growth at 2.5 µM with HT-29 [1] is 90%. Besides, the “fold change (FC)” value in the assay with HT-29 [2] is on record as 1; in the assay with HT-29 [3], 0.86; in the assay with HT-29 [4], 0.98; in the assay on HT-29 [5], 1; with HT-29 [6] it was 1.07; in the assay with HT-29 [9] it was 1.06. Further, the “fold change (FC)” value with HT-29 [12] was 0.96; in the assay with HT-29 [14] it was 0.85; in the assay on HT-29 [15], 0.85; in the assay on HT-29 [16], 1; in the assay with HT-29 [18] it was 1; in the assay on HT-29 [19], 0.87. The outcome with HT-29 [7] was inactive. Further, the Activity with HT-29 [8] stood at 20.9%; in the assay on HT-29 [11], 58.7%; in the assay on HT-29 [13], 24.1%. Moreover, the inhibition result in the assay with HT-29 [10] and in the assay on HT-29 [17] was “Active” in each case.
As to `CN(C)c1ccc(/C=C2\S/C(=N\c3nc(-c4ccc(Cl)cc4)cs3)NC2=O)cc1`, the inhibition of growth at 2.5 µM in the assay on HT-29 [1] turned out to be 90%. Also, the “fold change (FC)” value in the assay with HT-29 [2] worked out at 1; in the assay on HT-29 [3] it was 1.2; in the assay with HT-29 [4], 1.18; in the assay on HT-29 [5] it was 1; in the assay on HT-29 [6], 0.93; with HT-29 [9] it was 0.98. The “fold change (FC)” value in the assay with HT-29 [12] was found to be 0.72; in the assay with HT-29 [14], 0.67; in the assay with HT-29 [15], 0.78; with HT-29 [16], 1; in the assay on HT-29 [18] it was 1; with HT-29 [19], 0.99. Besides, the result with HT-29 [7] was inactive. Also, the Activity was found to be 16.2% in the assay on HT-29 [8], 60.6% in the assay with HT-29 [11] and 18.7% in the assay with HT-29 [13]. In addition, the inhibition entry in the assay on HT-29 [10] and in the assay with HT-29 [17] was “Active” in each case. Besides, the Ratio in the assay on HT-29 [20] amounted to 0.13.
In the case of `COc1ccc(/C=C2\S/C(=N\c3csc(-c4ccc(Cl)cc4)c3)NC2=O)cc1`, the result with HT-29 [21] was Active. Moreover, the values for the Activity in the assay with HT-29 [22] and in the assay with HT-29 [25] were 1.2% and 21.6%, respectively. The outcome in the assay with HT-29 [7] and in the assay on HT-29 [23] was inactive. Further, the Ratio in the assay on HT-29 [24] and in the assay on HT-29 [20] was 0.03 throughout. Besides, in the assay with HT-29 [26], the “fold change (FC)” value amounted to 0.9.
Consider `Cc1ccc(/C=C2\S/C(=N\c3csc(-c4ccc(Cl)cc4)c3)NC2=O)cc1`, for which the Activity with HT-29 [22] is given as 1.2%; with HT-29 [25] it was 21.5%. In addition, in the assay on HT-29 [7], the result was inactive. The Ratio in the assay with HT-29 [24] and in the assay on HT-29 [20] was 0.02 throughout.
On to `CN(C)c1ccc(/C=C2\S/C(=N\c3csc(-c4ccc(Cl)cc4)c3)NC2=O)cc1`, for which the Activity was 1.5% in the assay with HT-29 [22] and 29% with HT-29 [25]. In addition, in the assay with HT-29 [7], the result was inactive. Also, the Ratio in the assay on HT-29 [24] and in the assay with HT-29 [20] was 0.02 in each case.
Consider `COc1ccc(/C=C2\S/C(=N\c3csc(-c4ccc(Cl)cc4)c3)NC2=O)cc1OC`, for which the entries for the “fold change (FC)” value in the assay on HT-29 [27], with HT-29 [28] and in the assay on HT-29 [29] were 1.04, 1 and 1.23, respectively. Moreover, the outcome with HT-29 [21] was Active. The Activity came out at 2.3% with HT-29 [22] and 20.6% in the assay on HT-29 [25]. In addition, the result with HT-29 [23] was inactive. The Ratio with HT-29 [24] and in the assay on HT-29 [20] was 0.04 throughout.

The values are drawn from ChEMBL document CHEMBL3414496, “Synthesis and biological evaluation of novel 2-heteroarylimino-1,3-thiazolidin-4-ones as potential anti-tumor agents” (Eur J Med Chem, 2015).
